Each structure is given as a SMILES string. Some results are limits rather than exact numbers.

Data set [1] deals with Rattus norvegicus. As to the kind of experiment: Antiinflammatory activity in Albino rat assessed as inhibition of carrageenan-induced paw edema at 50 mg/kg, po administered 1 hr before carrageenan challenge by micro-pipette method relative to control. It is filed as functional. Also noted: scale not given: the % may be the effect or the level left. The gist of the method:
(§1)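 Rats of either sex, 75-125 g, in groups of 6 (one control group). Compounds were suspended in gum acacia and given orally 1 h before carrageenin. Foot volume was measured by micro-pipette before and at 1 and 3 h after carrageenin. % activity was calculated from the mean oedema volumes of treated (Vt) and control (Vc) groups.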

Data set [2] concerns Mus musculus. In words: Analgesic activity in mouse assessed as protection against phenylquinone-induced writhes at 50 mg/kg, po administered 1 hr before phenylquinone challenge relative to control. It is filed as functional. The procedure, abridged:
(§2)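 Mice in groups of 5 were dosed orally and, 1 h later, injected i.p. with 0.25 mL of 0.02% phenylquinone in 5% ethanol. Writhes per mouse were counted for 5 min, between 5 and 10 min after the irritant. % protection = (1 − mean writhes in test group / mean writhes in control group) × 100.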

Data set [3] can be described thus: Acute toxicity in ip dosed albino mouse assessed as mortality after 24 hrs. It is filed as organism-based. Conditions: in vivo, read-out: ALD50. The procedure, abridged: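 Albino mice of either sex (20-28 g), separate groups given graded intraperitoneal doses; percent mortality recorded 24 h after dosing; approximate 50% lethal dose (ALD50) calculated by the method of Smith.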

For data set [4], the system named is Rattus norvegicus. As to the kind of experiment: Antiinflammatory activity in Albino rat assessed as inhibition of carrageenan-induced paw edema at 25 mg/kg, po administered 1 hr before carrageenan challenge by micro-pipette method relative to control. Also noted: scale not given: the % may be the effect or the level left. In kind it is functional. The procedure, abridged: as §1
In general terms: In the carrageenan paw model, swelling and tenderness develop within hours.

For data set [5], the system named is Mus musculus. As to the kind of experiment: Analgesic activity in mouse assessed as protection against phenylquinone-induced writhes at 25 mg/kg, po administered 1 hr before phenylquinone challenge relative to control. In kind it is functional. The procedure, abridged: as §2
The subject of data set [6] is Rattus norvegicus. As to the kind of experiment: Antiinflammatory activity in Albino rat assessed as inhibition of carrageenan-induced paw edema at 100 mg/kg, po administered 1 hr before carrageenan challenge by micro-pipette method relative to control. In kind it is functional. The arrangement: scale not given: the % may be the effect or the level left. The procedure, abridged:
as §1

In data set [7] the test system is Mus musculus. As to the kind of experiment: Analgesic activity in mouse assessed as protection against phenylquinone-induced writhes at 100 mg/kg, po administered 1 hr before phenylquinone challenge relative to control. It is filed as functional. The procedure, abridged:
as §2

A short description of data set [8]: Toxicity in ip dosed Albino rat assessed as ulcerogenic activity after 8 hrs. In kind it is organism-based. Conditions: in vivo, read-out: UD50. The procedure, abridged: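 Adult albino rats of either sex, in groups of 10, non-pregnant, fasted 24 h with water allowed. Drugs were given i.p. and animals killed 8 h later. Stomach, duodenum and jejunum were examined with a hand lens for epithelial shedding, red spots or bleeding, and erosion or ulceration. Any one sign was scored as ulcerogenic. Result reported as UD50.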

As for `COc1ccc(/N=N/C(=N\c2nc(-c3c(-c4ccc(Cl)cc4)[nH]c4ccccc34)cs2)c2c[nH]c3ccccc23)cc1`, the Activity in data set [1] is on record as 19.2%; in data set [2], 18.8%. Besides, the LD50 at 24 h in data set [3] is more than 800 mg/kg.
In the case of `Cc1[nH]c2ccccc2c1/C=N/c1nc(-c2c(-c3ccc(Cl)cc3)[nH]c3ccccc23)cs1`, the Activity is listed as 36.4% in data set [4]; 35.1% in data set [5]; 53.3% in data set [1]; 68.2% in data set [6]; 51.4% in data set [2]; 64.6% in data set [7]. For the same molecule, the TD50 at 8 h in data set [8] stood at 200 mg/kg. Further, the LD50 at 24 h in data set [3] was more than 1000 mg/kg.
For the molecule `Clc1ccc(-c2[nH]c3ccccc3c2-c2coc(/N=C/c3c[nH]c4ccccc34)n2)cc1`, the Activity in data set [1] is reported as 22.7%; in data set [2] it was 20.9%. For the same molecule, the LD50 at 24 h in data set [3] is more than 800 mg/kg.
For `Clc1ccc(/N=N/C(=N\c2nc(-c3c(-c4ccc(Cl)cc4)[nH]c4ccccc34)cs2)c2c(-c3ccccc3)[nH]c3ccccc23)cc1` the same measures were 23.1%, 21.9% and more than 800 mg/kg.
The matching figures for `CCc1[nH]c2ccccc2c1C(=N/c1nc(-c2c(-c3ccc(Cl)cc3)[nH]c3ccccc23)co1)/N=N/c1ccc(OC)cc1`: 25.2%, 23.9% and more than 800 mg/kg.
Regarding `Cc1[nH]c2ccccc2c1C(=N/c1nc(-c2c(-c3ccc(Cl)cc3)[nH]c3ccccc23)cs1)/N=N/c1ccc(Cl)cc1`, the results for the Activity in data set [1] and in data set [2] were 21.2% and 19.8%, respectively. For the same molecule, the LD50 at 24 h in data set [3] is more than 800 mg/kg.
The matching figures for `CCc1[nH]c2ccccc2c1C(=N/c1nc(-c2c(-c3ccc(Cl)cc3)[nH]c3ccccc23)cs1)/N=N/c1ccc(OC)cc1`: 13.5%, 12.3% and more than 800 mg/kg.
The matching figures for `COc1ccc(/N=N/C(=N\c2nc(-c3c(-c4ccc(Cl)cc4)[nH]c4ccccc34)co2)c2c[nH]c3ccccc23)cc1`: 20.6%, 19.2% and more than 800 mg/kg.
For `COc1ccc(/N=N/C(=N\c2nc(-c3c(-c4ccc(Cl)cc4)[nH]c4ccccc34)co2)c2c(C)[nH]c3ccccc23)cc1`, the Activity in data set [1] turned out to be 19.1%; in data set [2], 17.8%. The LD50 at 24 h in data set [3] was more than 800 mg/kg.
The matching figures for `Cc1[nH]c2ccccc2c1C(=N/c1nc(-c2c(-c3ccc(Cl)cc3)[nH]c3ccccc23)co1)/N=N/c1ccc(Cl)cc1`: 22.1%, 21.2% and more than 800 mg/kg.
Regarding `COc1ccc(/N=N/C(=N\c2nc(-c3c(-c4ccc(Cl)cc4)[nH]c4ccccc34)co2)c2c(-c3ccccc3)[nH]c3ccccc23)cc1`, the values for the Activity in data set [1] and in data set [2] were 17.6% and 15.2%, respectively. Further, the LD50 at 24 h in data set [3] is more than 800 mg/kg.
As for `CCCCC1C(=O)N(c2ccccc2)N(c2ccccc2)C1=O` [PHENYLBUTAZONE], the Activity in data set [4] stood at 15.2%; in data set [5] it was 13.7%; in data set [1], 38.8%; in data set [6], 65.4%; in data set [2] it was 37.2%; in data set [7], 62.3%. Further, the TD50 at 8 h in data set [8] was 66.7 mg/kg.
`COc1ccc(/N=N/C(=N\c2nc(-c3c(-c4ccc(Cl)cc4)[nH]c4ccccc34)cs2)c2c(C)[nH]c3ccccc23)cc1`: the Activity is on record as 15.4% in data set [1] and 13.7% in data set [2]. Further, in data set [3], the LD50 at 24 h was more than 800 mg/kg.
For `Cc1[nH]c2ccccc2c1/C=N/c1nc(-c2c(-c3ccc(Cl)cc3)[nH]c3ccccc23)co1` the same measures were 21.3%, 19.9% and more than 800 mg/kg.
In the case of `Clc1ccc(-c2[nH]c3ccccc3c2-c2coc(/N=C/c3c(-c4ccccc4)[nH]c4ccccc34)n2)cc1`, the figures for the Activity in data set [1] and in data set [2] were 25.3% and 23.7%, respectively. The LD50 at 24 h in data set [3] is more than 800 mg/kg.
For `COc1ccc(/N=N/C(=N\c2nc(-c3c(-c4ccc(Cl)cc4)[nH]c4ccccc34)cs2)c2c(-c3ccccc3)[nH]c3ccccc23)cc1` the same measures were 11.5%, 10.5% and more than 800 mg/kg.
Regarding `Clc1ccc(/N=N/C(=N\c2nc(-c3c(-c4ccc(Cl)cc4)[nH]c4ccccc34)co2)c2c[nH]c3ccccc23)cc1`, the figures for the Activity in data set [1] and in data set [2] were 16.2% and 14.7%, respectively. For the same molecule, in data set [3], the LD50 at 24 h is more than 800 mg/kg.
For `CCc1[nH]c2ccccc2c1C(=N/c1nc(-c2c(-c3ccc(Cl)cc3)[nH]c3ccccc23)co1)/N=N/c1ccc(Cl)cc1` the same measures were 23.5%, 21.5% and more than 800 mg/kg.
Consider `Clc1ccc(-c2[nH]c3ccccc3c2-c2csc(/N=C/c3c(-c4ccccc4)[nH]c4ccccc34)n2)cc1`, for which the Activity in data set [1] was found to be 19.7%. Besides, the LD50 at 24 h in data set [3] was 800 mg/kg.
On to `Clc1ccc(/N=N/C(=N\c2nc(-c3c(-c4ccc(Cl)cc4)[nH]c4ccccc34)cs2)c2c[nH]c3ccccc23)cc1`, for which the Activity was determined as 9.6% in data set [1] and 8.5% in data set [2]. The LD50 at 24 h in data set [3] is more than 800 mg/kg.
For `Clc1ccc(/N=N/C(=N\c2nc(-c3c(-c4ccc(Cl)cc4)[nH]c4ccccc34)co2)c2c(-c3ccccc3)[nH]c3ccccc23)cc1` the same measures were 27.9%, 26.3% and more than 800 mg/kg.
For `CCc1[nH]c2ccccc2c1/C=N/c1nc(-c2c(-c3ccc(Cl)cc3)[nH]c3ccccc23)co1` the same measures were 17.3%, 16.2% and more than 800 mg/kg.
For `Clc1ccc(-c2[nH]c3ccccc3c2-c2csc(/N=C/c3c[nH]c4ccccc34)n2)cc1` the same measures were 31.8%, 30.6% and more than 800 mg/kg.
For `CCc1[nH]c2ccccc2c1C(=N/c1nc(-c2c(-c3ccc(Cl)cc3)[nH]c3ccccc23)cs1)/N=N/c1ccc(Cl)cc1`, the Activity in data set [1] turned out to be 17.3%; in data set [2], 16.2%. Moreover, the LD50 at 24 h in data set [3] was more than 800 mg/kg.
As to `CCc1[nH]c2ccccc2c1/C=N/c1nc(-c2c(-c3ccc(Cl)cc3)[nH]c3ccccc23)cs1`, the Activity in data set [1] came to 25.8%; in data set [2], 23.2%. Besides, the LD50 at 24 h in data set [3] is more than 800 mg/kg.
